The values that follow come from ChEMBL document CHEMBL1147356, “Structure and stereochemistry of pectinolides A-C, novel antimicrobial and cytotoxic 5,6-dihydro-alpha-pyrones from Hyptis pectinata” (1993).

Experiment [1] concerns A-431. The experiment is described as follows: Cytotoxicity against human A431 cells after 72 hrs by sulforhodamine B assay. It is filed as functional. The settings on record: A-431, 72 h, read-out: ED50 (the source's name). An outline of the steps: (§1)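 Log-phase cells treated with five sample concentrations (20.0–0.032 μg/ml) in DMSO for 72 h at 37°, 5% CO₂, 100% humidity. Sulforhodamine B staining quantified cells per well; results given as ED50.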
A general note: Sulforhodamine B stains cellular protein and so reports cell mass.

Experiment [2] is described as follows: Cytotoxicity against human LUC1 cells after 48 hrs by sulforhodamine B assay. In kind it is functional. The settings on record: LUC1, 48 h, read-out: ED50 (the source's name). The essentials:
(§2)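 Log-phase cells exposed to five concentrations (20.0–0.032 μg/ml) of sample in DMSO for 48 h at 37°, 5% CO₂, 100% humidity. Cell quantity per well determined by sulforhodamine B staining; ED50 reported.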

Experiment [3] deals with ZR-75-1. The experiment is described as follows: Cytotoxicity against human ZR-75-1 cells after 72 hrs by sulforhodamine B assay. The following applies: ZR-75-1, 72 h, read-out: ED50 (the source's name). It is filed as functional. The essentials: as §1
A short description of experiment [4]: Cytotoxicity against human BC1 cells after 72 hrs by sulforhodamine B assay. It is filed as functional. The settings on record: BC1, 72 h, read-out: ED50 (the source's name). An outline of the steps:
as §1

Experiment [5] relates to Staphylococcus aureus. The experiment is described as follows: Antibacterial activity against Staphylococcus aureus ATCC 6538 at < 100 ug/ml after 24 hrs at 37 degC by agar hole-plate diffusion assay. It is filed as functional, organism-based.
Experiment [6] relates to SK-MEL-2. The experiment is described as follows: Cytotoxicity against human SK-MEL-2 cells after 72 hrs by sulforhodamine B assay. In kind it is functional. The settings on record: SK-MEL-2, 72 h, read-out: ED50 (the source's name). An outline of the steps:
as §1

Experiment [7] deals with KB. The experiment is described as follows: Cytotoxicity against human KB cells after 72 hrs by sulforhodamine B assay. It is filed as functional. The settings on record: read-out: ED50 (the source's name). An outline of the steps:
as §1

Experiment [8] in a line: Cytotoxicity against vinblastine-resistant human KBV1 cells after 72 hrs by sulforhodamine B assay. It is filed as functional. The following applies: KB-V1, 72 h, read-out: ED50 (the source's name). An outline of the steps:
as §1

The test system of experiment [9] is HT-1080. The experiment is described as follows: Cytotoxicity against human HT1080 cells after 48 hrs by sulforhodamine B assay. It is filed as functional. The following applies: HT-1080, 48 h, read-out: ED50 (the source's name). An outline of the steps:
as §2

Experiment [10] has as its system Bacillus subtilis. The experiment is described as follows: Antibacterial activity against Bacillus subtilis ATCC 6633 at < 100 ug/ml after 24 hrs at 37 degC by agar hole-plate diffusion assay. It is filed as functional, organism-based.
Experiment [11] deals with LNCaP. The experiment is described as follows: Cytotoxicity against human LNCAP cells after 72 hrs by sulforhodamine B assay. In kind it is functional. The settings on record: read-out: ED50 (the source's name). The essentials: as §1
Experiment [12] relates to P388. The experiment is described as follows: Cytotoxicity against mouse P388 cells after 48 hrs by sulforhodamine B assay. It is filed as functional. The settings on record: P388, 48 h, read-out: ED50 (the source's name). The essentials:
as §2

Experiment [13] relates to Pseudomonas aeruginosa. The experiment is described as follows: Antibacterial activity against Pseudomonas aeruginosa ATCC 9027 by agar diffusion technique. In kind it is functional. In general terms: Agar diffusion results depend on both activity and mobility in agar.
Experiment [14] concerns Escherichia coli. The experiment is described as follows: Antibacterial activity against Escherichia coli ATCC 8739 by agar diffusion technique. In kind it is functional.
In experiment [15] the test system is Candida albicans. The experiment is described as follows: Antifungal activity against Candida albicans ATCC 10231 at < 100 ug/ml after 24 hrs at 25 degC by agar hole-plate diffusion assay. It is filed as functional, organism-based.
In experiment [16] the test system is Staphylococcus aureus. The experiment is described as follows: Antibacterial activity against Staphylococcus aureus ATCC 6538 after overnight incubation at 37 degC by twofold serial dilution technique. In kind it is functional. The essentials:
(§3)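 Twofold broth dilution MIC. Sample at 1 mg/ml in MeOH-H2O (1:1), 0.5 ml added to 4.5 ml nutrient broth, then doubling dilutions from 100 to 0.2 μg/ml. Each tube inoculated to 10⁶ organisms/ml final. Duplicate per organism, with solvent and streptomycin control broths.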

The subject of experiment [17] is Candida albicans. The experiment is described as follows: Antifungal activity against Candida albicans ATCC 10231 by agar diffusion technique. It is filed as functional.
Experiment [18] relates to Escherichia coli. The experiment is described as follows: Antibacterial activity against Escherichia coli ATCC 8739 at < 100 ug/ml after 24 hrs at 37 degC by agar hole-plate diffusion assay. It is filed as functional, organism-based.
Experiment [19] relates to Pseudomonas aeruginosa. The experiment is described as follows: Antibacterial activity against Pseudomonas aeruginosa ATCC 9027 at < 100 ug/ml after 24 hrs at 37 degC by agar hole-plate diffusion assay. In kind it is functional, organism-based.
Experiment [20] relates to Bacillus subtilis. The experiment is described as follows: Antibacterial activity against Bacillus subtilis ATCC 6633 after overnight incubation at 37 degC by twofold serial dilution technique. In kind it is functional. An outline of the steps:
as §3

For experiment [21], the system named is Bacillus subtilis. The experiment is described as follows: Antibacterial activity against Bacillus subtilis ATCC 6633 at 1 mg/ml after 24 hrs at 37 degC by agar hole-plate diffusion assay. It is filed as functional. The settings on record: ATCC 6633, 24 h, read-out: IZ. An outline of the steps: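 Agar hole-plate diffusion. Agar plates (15 ml) seeded with 1 ml overnight broth culture (10⁶ bacteria/ml); 11 mm holes filled with 100 μl of pure compound at 1 mg/ml. Streptomycin sulfate (1 mg/ml) as positive control. Duplicate per organism, 24 h at 37°. Inhibition zone diameters measured.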

Values after ≈ are worked out from the molar mass of the structure shown. Active and inactive are the calls of the source. The calls are words filed in the database; no cut-off is given here.

Regarding `CCCC[C@H](OC(C)=O)[C@@H](OC(C)=O)[C@H](OC(C)=O)[C@H]1CC=CC(=O)O1` [BORONOLIDE], the EC50 is 6.5 µg/mL (≈ 17.5 µM) in [1]; 3.9 µg/mL (≈ 10.5 µM) in experiment [2]; 8.7 µg/mL (≈ 23.5 µM) in experiment [3]; 2.8 µg/mL (≈ 7.56 µM) in experiment [4]; 3.3 µg/mL (≈ 8.91 µM) in [6]; 4 µg/mL (≈ 10.8 µM) in experiment [7]. Besides, the EC50 in experiment [8] worked out at 8.6 µg/mL (≈ 23.2 µM); in [9] it was 4.5 µg/mL (≈ 12.1 µM); in [11] it was 3.2 µg/mL (≈ 8.64 µM); in [12] it was 1 µg/mL (≈ 2.7 µM). The result in experiment [5] and in [10] was inactive.
With `CC(=O)O[C@H](/C=C\[C@H]1CC=CC(=O)O1)C[C@@H](OC(C)=O)[C@H](C)OC(C)=O` [HYPTOLIDE], the EC50 in experiment [1] was 3.7 µg/mL (≈ 10 µM); in [2], 4.9 µg/mL (≈ 13.3 µM); in [3], 6.4 µg/mL (≈ 17.4 µM); in experiment [4], 2.4 µg/mL (≈ 6.51 µM); in experiment [6] it was 12.2 µg/mL (≈ 33.1 µM); in experiment [7], 3.6 µg/mL (≈ 9.77 µM). The EC50 in [8] stood at 4.5 µg/mL (≈ 12.2 µM); in [9], 9.6 µg/mL (≈ 26.1 µM); in experiment [11], 7.5 µg/mL (≈ 20.4 µM); in experiment [12] it was 1.6 µg/mL (≈ 4.34 µM). Further, the MIC was greater than 500 µg/mL in experiment [13]; greater than 500 µg/mL in experiment [14]; greater than 100 µg/mL in experiment [16]; greater than 500 µg/mL in experiment [17]; 100 µg/mL (≈ 271 µM) in experiment [20]. Besides, the outcome in experiment [5], in [15], in experiment [18], in experiment [19] and in experiment [10] was inactive. Moreover, the zone of inhibition at 1000 µg/mL in [21] turned out to be 5 mm.

As a reminder, the MIC is the lowest concentration found to suppress growth. High values mean a less susceptible organism, low ones a more susceptible organism.
